The results in this text go back to ChEMBL document CHEMBL1129452, “Phenethylthiazolylthiourea (PETT) compounds as a new class of HIV-1 reverse transcriptase inhibitors. 2. Synthesis and further structure-activity relationship studies of PETT analogs” (J Med Chem, 1996).

The subject of assay [1] is MT4. As to the kind of experiment: Inhibition of HIV-1(IIIB) variants (Ile100/Cys181) in HIV-1 MT-4 cells. The format is functional. To be noted: Homo sapiens, read-out: ED50 (the source's name). In a few lines:
(§1)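 MT-4 cells (human T cell line) in RPMI 1640 with 10% fetal calf serum, penicillin and streptomycin, seeded at 2 × 10⁴ cells/well. Infected with 10-20 TCID₅₀ of mutant HIV-1 IIIB per well, with the compound added at different concentrations. Incubated at 37 °C in CO₂. Cell viability read by XTT dye at day 5 or 6. Activity taken as the reduction in viral cytopathic effect, given as ED₅₀. Mutants were raised by passage in stepwise increasing concentrations of non-nucleoside RT inhibitors.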

For assay [2], the system named is MT4. As to the kind of experiment: Inhibition of mutant type (Cys181) HIV-1 (IIIB) replication in MT-4 cells. To be noted: Homo sapiens, read-out: ED50 (the source's name). The format is functional. In a few lines: as §1
The test system of assay [3] is MT4. As to the kind of experiment: Inhibition of mutant type (Ile100) HIV-1 (IIIB) replication in MT-4 cells. The following applies: Homo sapiens, read-out: ED50 (the source's name). In kind it is functional. In a few lines:
as §1

Assay [4] has as its system MT4. As to the kind of experiment: Tested for the inhibition of wild type HIV-1 (IIIB) replication in MT-4 cells. In kind it is functional. The following applies: Homo sapiens, read-out: ED50 (the source's name). The procedure, abridged: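 MT-4 human T cells in RPMI 1640 with 10% fetal calf serum, penicillin and streptomycin, seeded at 2 × 10⁴ cells/well and infected with 10-20 TCID₅₀ HIV-1 IIIB per well. Compounds were added over a concentration range and cultures kept at 37 °C in CO₂. Viability was read by XTT at day 5 or 6, and activity was taken as reduction of viral cytopathic effect.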

Assay [5] has as its system MT4. In words: Inhibition of HIV-1(IIIB) variants (Ile100/Asn103) in HIV-1 MT-4 cells. To be noted: Homo sapiens, read-out: ED50 (the source's name). The format is functional. The procedure, abridged: as §1
For assay [6], the target named is T1, Human immunodeficiency virus type 1 reverse transcriptase (Human immunodeficiency virus 1, UniProt Q72547). In words: Tested for the inhibition of mutant type (Cys181) HIV-1 (IIIB) RT.
In assay [7] the target is T1, Human immunodeficiency virus type 1 reverse transcriptase. As to the kind of experiment: Tested for the inhibition of mutant type (Ile100) HIV-1 (IIIB) RT.
Assay [8] has the same target. As to the kind of experiment: Tested for the inhibition of wild type HIV-1 (IIIB) RT.
The test system of assay [9] is MT4. As to the kind of experiment: Inhibition of HIV-1(IIIB) variants (Ile100/Cys181 in HIV-1 MT-4 cells. To be noted: Homo sapiens, read-out: ED50 (the source's name). The format is functional. The procedure, abridged:
as §1

The subject of assay [10] is MT4. As to the kind of experiment: Inhibition of HIV-1(IIIB) variants (Ile100/Cys 181) in HIV-1 MT-4 cells. In kind it is functional. The following applies: Homo sapiens, read-out: ED50 (the source's name). In a few lines:
as §1

Where only a bound is given, the exact number is not on record here.

Turning to `COc1ccc(F)c(CC/N=C(\S)Nc2ccc(Br)cn2)c1C#N`, the EC50 with MT4 [1] is over 10000 nM; in the assay on MT4 [2], 40 nM; in the assay on MT4 [3] it was 250 nM; with MT4 [4] it was 3 nM; in the assay on MT4 [5], over 10000 nM. The values for the IC50 in assay [6], in assay [7] and in assay [8] were 50 nM, 50 nM and 1 nM, respectively.
Consider `Fc1ccoc1CC/N=C(\S)Nc1ccc(Cl)cn1`, for which the EC50 was over 10000 nM with MT4 [1]; 80 nM in the assay on MT4 [2]; 100 nM in the assay on MT4 [3]; 7 nM with MT4 [4]; over 10000 nM in the assay on MT4 [5]. For the same molecule, the IC50 (usually the midpoint of a concentration-inhibition curve) in assay [6] was determined as 140 nM; in assay [7] it was 230 nM; in assay [8] it was 4 nM.
As to `O=C1c2ccccc2C(=O)N1CCNC(=S)Nc1ccc(Cl)cn1`, the EC50 in the assay on MT4 [2] is 40 nM; in the assay with MT4 [3], 200 nM; in the assay on MT4 [4], 5 nM; in the assay with MT4 [5], over 10000 nM; in the assay on MT4 [9], 15000 nM. The IC50 was determined as 130 nM in assay [6], 280 nM in [7] and 1 nM in assay [8].
On to `CN(C)c1ccc(CC/N=C(\S)Nc2ccc(Br)cn2)c(F)c1C#N`, for which the EC50 turned out to be 20 nM in the assay on MT4 [2]; 150 nM with MT4 [3]; 13 nM in the assay on MT4 [4]; 5500 nM in the assay with MT4 [5]; 7500 nM in the assay on MT4 [9]. Further, the IC50 in assay [6] was determined as 110 nM; in assay [7], 210 nM; in assay [8], 8 nM.
`CCOc1ccc(F)c(CCNC(=S)Nc2ccc(Br)cn2)c1F`: the EC50 in the assay with MT4 [1] is 1200 nM; in the assay on MT4 [2], 6 nM; in the assay on MT4 [3], 100 nM; in the assay on MT4 [4], 6 nM; with MT4 [5] it was over 10000 nM. Besides, the IC50 is 20 nM in [6], 170 nM in assay [7] and 4 nM in assay [8].
Turning to `COc1ccc(OC)c(CCNC(=S)Nc2ccc(Cl)cn2)c1F`, the EC50 with MT4 [1] stood at 1000 nM; in the assay on MT4 [2], 3 nM; with MT4 [3], 9 nM; with MT4 [4], 2 nM; with MT4 [5], 1000 nM. Further, the concentration for half-maximal inhibition (IC50) in [6] was determined as 54 nM; in assay [7] it was 80 nM; in assay [8] it was 1 nM.
On to `N#Cc1ccc(F)c(CC/N=C(\S)Nc2ccc(Cl)cn2)c1F`, for which the EC50 was 50 nM in the assay on MT4 [2]; 800 nM with MT4 [3]; 6 nM with MT4 [4]; over 10000 nM in the assay on MT4 [5]; over 10000 nM in the assay with MT4 [10]. Moreover, the values for the IC50 in [6], in [7] and in [8] were 90 nM, 400 nM and 9 nM, respectively.
In the case of `COc1ccc(F)c(F)c1CCNC(=S)Nc1ccc(Br)cn1`, the EC50 in the assay with MT4 [2] is 40 nM; in the assay with MT4 [3], 600 nM; in the assay on MT4 [4], 7 nM; in the assay on MT4 [5], over 10000 nM; in the assay on MT4 [9], over 10000 nM. Besides, the values for the IC50 in [6], in assay [7] and in [8] were 4 nM, 50 nM and 3 nM, respectively.
With `CCOc1ccc(OC)c(CCNC(=S)Nc2ccc(Cl)cn2)c1F`, the EC50 in the assay with MT4 [1] is over 10000 nM; with MT4 [2], 9 nM; in the assay with MT4 [3] it was 90 nM; with MT4 [4] it was 5 nM; in the assay on MT4 [5] it was over 10000 nM. For the same molecule, the results for the IC50 in assay [6], in assay [7] and in assay [8] were 34 nM, 160 nM and 5 nM, respectively.
Regarding `CCOc1ccc(F)c(F)c1CCNC(=S)Nc1ccc(Br)cn1`, the EC50 was over 10000 nM with MT4 [1]; 200 nM with MT4 [2]; 1500 nM with MT4 [3]; 7 nM in the assay with MT4 [4]; over 10000 nM in the assay with MT4 [5]. In addition, the values for the IC50 in assay [6], in assay [7] and in assay [8] were 10 nM, 20 nM and 5 nM, respectively.
Regarding `CCOc1ccc(F)c(CC/N=C(\S)Nc2ccc(Br)cn2)c1C#N`, the EC50 in the assay on MT4 [1] is 3000 nM; in the assay on MT4 [2], 5 nM; in the assay with MT4 [3], 40 nM; with MT4 [4] it was 4 nM; in the assay with MT4 [5], over 10000 nM. Besides, the IC50 in [6] turned out to be 210 nM; in [7], 140 nM; in [8] it was 2 nM.
